# Results taken from ChEMBL document CHEMBL1155470, “Colloid formation by drugs in simulated intestinal fluid” (J Med Chem, 2010).
# Where a name gives a salt, the structure may show the parent alone. Calls of active or inactive are those of the source. The rule behind the calls is not given here.
# How the values were obtained:
# [1] = Colloidal aggregation in fed state simulated intestinal fluid assessed as colloid radius at 5 uM by dynamic light scattering assay in presence of 1% DMSO; format: physicochemical; settings: simulated gi fluid
# Outline: (§1)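 Concentrated DMSO stocks diluted into filtered FeSSIF: blank FeSSIF plus 15 mM sodium taurocholate and 3.75 mM lecithin, dissolved at 37 °C. Final DMSO 1% unless otherwise noted. Particle size by dynamic light scattering at 826.6 nm, detector at 90°, 100% laser power. Values are averages of three or more independent measurements at room temperature.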
# Cruzipain [2] = target: T1, Cruzipain (Trypanosoma cruzi, UniProt P25779); assay: Inhibition of Trypanosoma cruzi cruzaine preincubated for 5 mins before substrate addition by fluorescence assay in presence of 0.01% Triton X-100
# T1 sequence (P25779 whole entry): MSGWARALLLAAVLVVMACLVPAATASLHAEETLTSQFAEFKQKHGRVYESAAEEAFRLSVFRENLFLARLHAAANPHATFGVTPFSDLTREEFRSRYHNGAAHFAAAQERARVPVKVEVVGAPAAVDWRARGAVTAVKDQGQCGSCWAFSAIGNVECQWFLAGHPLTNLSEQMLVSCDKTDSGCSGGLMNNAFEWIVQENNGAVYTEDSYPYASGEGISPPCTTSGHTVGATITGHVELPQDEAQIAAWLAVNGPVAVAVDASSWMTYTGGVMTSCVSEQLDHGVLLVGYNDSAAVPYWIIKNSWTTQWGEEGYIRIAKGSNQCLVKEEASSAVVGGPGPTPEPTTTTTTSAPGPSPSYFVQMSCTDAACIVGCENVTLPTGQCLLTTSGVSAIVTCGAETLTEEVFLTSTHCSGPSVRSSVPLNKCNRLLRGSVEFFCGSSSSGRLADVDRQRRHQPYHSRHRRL
# Cruzipain [3] = target: T1, Cruzipain; assay: Inhibition of Trypanosoma cruzi cruzaine preincubated for 5 mins before substrate addition by fluorescence assay in absence of Triton X-100
# [4] = Colloidal aggregation in fed state simulated intestinal fluid by dynamic light scattering assay in presence of 0.2% DMSO; format: physicochemical; settings: simulated gi fluid; outline: as §1
# [5] = Colloidal aggregation in fed state simulated intestinal fluid by dynamic light scattering-based beads autocorrelation assay in presence of 1% DMSO; format: physicochemical; settings: simulated gi fluid
# Outline: (§2)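 FeSSIF samples examined by DLS (826.6 nm laser, 90° detector, room temperature), comparing autocorrelation curves with blank FeSSIF. The micelle background was checked with 200 nm calibration beads diluted in FeSSIF. Drug samples were made by diluting DMSO stocks into filtered FeSSIF (15 mM taurocholate, 3.75 mM lecithin).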
# [6] = Colloidal aggregation in fed state simulated intestinal fluid assessed as colloid radius at 20 uM by dynamic light scattering assay in presence of 0.2% DMSO; format: physicochemical; settings: simulated gi fluid; outline: as §1
# [7] = Colloidal aggregation in fed state simulated intestinal fluid assessed as colloid radius at 100 uM by dynamic light scattering assay in presence of 1% DMSO; format: physicochemical; settings: simulated gi fluid; outline: as §1
# [8] = Colloidal aggregation in fed state simulated intestinal fluid assessed as colloid radius at 50 uM by dynamic light scattering assay in presence of 1% DMSO; format: physicochemical; settings: simulated gi fluid; outline: as §1
# [9] = Colloidal aggregation in fed state simulated intestinal fluid assessed as colloid radius at 200 uM by dynamic light scattering assay in presence of 1% DMSO; format: physicochemical; settings: simulated gi fluid; outline: as §1
# [10] = Colloidal aggregation in fed state simulated intestinal fluid assessed as colloid radius at 10 uM by dynamic light scattering assay in presence of 1% DMSO; settings: simulated gi fluid
# [11] = Colloidal aggregation in fed state simulated intestinal fluid assessed as colloid radius at 20 uM by dynamic light scattering assay in presence of 1% DMSO; format: physicochemical; settings: simulated gi fluid; outline: as §1
# [12] = Colloidal aggregation in fed state simulated intestinal fluid at 700 uM by transmission electron microscopy in presence of 3% DMSO; format: physicochemical; settings: simulated gi fluid
# Outline: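 Drug DMSO stocks diluted into FeSSIF. Samples adsorbed ~30 s onto glow-discharged formvar/carbon-coated copper grids and negatively stained with 2% ammonium molybdate. Viewed by transmission electron microscopy at 80 kV, standard magnification 25 000, calibrated with catalase crystals and ferritin.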
# [13] = Binding affinity to beta-lactamase AmpC at 700 uM after 30 mins by SDS-PAGE
# Outline: (§3)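 Cosedimentation in FeSSIF, with and without 2 μg AmpC β-lactamase added per sample. Samples centrifuged at 16000g for 30 min at room temperature. Supernatant removed completely; pellets resuspended in DMSO plus 50 mM KPi pH 7.0 and run on SDS-PAGE. Protein detected by silver staining. Drug-only pellets included as background controls.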
# [14] = Colloidal aggregation in fed state simulated intestinal fluid by dynamic light scattering assay in presence of 3% DMSO; format: physicochemical; settings: simulated gi fluid; outline: as §1
# [15] = Colloidal aggregation in fed state simulated intestinal fluid by dynamic light scattering assay in presence of 0.5% DMSO; format: physicochemical; settings: simulated gi fluid; outline: as §1
# [16] = Colloidal aggregation in fed state simulated intestinal fluid assessed as colloid radius at 600 uM by dynamic light scattering assay in presence of 3% DMSO; format: physicochemical; settings: simulated gi fluid; outline: as §1
# [17] = Aggregation-based binding affinity to beta-lactamase AmpC at 700 uM in fed state simulated intestinal fluid after 30 mins by silver staining in presence of 3% DMSO; outline: as §3
# [18] = Colloidal aggregation in phosphate buffer at 200 uM by transmission electron microscopy in presence of 0.2% DMSO; format: physicochemical
# Outline: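 Drug DMSO stocks diluted into 50 mM phosphate buffer. Samples adsorbed ~30 s onto glow-discharged formvar/carbon-coated copper grids and negatively stained with 2% ammonium molybdate. Imaged by transmission electron microscopy at 80 kV, standard magnification 25 000.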
# [19] = Colloidal aggregation in fed state simulated intestinal fluid at 550 uM by dynamic light scattering-based beads autocorrelation assay in presence of 2.75% DMSO; format: physicochemical; settings: simulated gi fluid; outline: as §2
# [20] = Colloidal aggregation in fed state simulated intestinal fluid by dynamic light scattering assay in presence of 0.25% DMSO; format: physicochemical; settings: simulated gi fluid; outline: as §1
# [21] = Colloidal aggregation in fed state simulated intestinal fluid by dynamic light scattering assay in presence of 2.75% DMSO; format: physicochemical; settings: simulated gi fluid; outline: as §1
# [22] = Colloidal aggregation in fed state simulated intestinal fluid assessed as colloid radius at 550 uM by dynamic light scattering assay in presence of 2.75% DMSO; settings: simulated gi fluid
smiles,measurement,setting,value
Cc1cccc(CN2CCN(C(c3ccccc3)c3ccc(Cl)cc3)CC2)c1.Cl (stereo not drawn) [MECLIZINE DIHCL],Activity,[1],133.3 nm
same,IC50,Cruzipain [2],> 250 µM
same,IC50,Cruzipain [3],129 µM
CC(C)=CCC/C(C)=C/CC/C(C)=C/CC/C(C)=C/CC1=C(C)C(=O)c2ccccc2C1=O [MENATETRENONE],Activity,[4],20 µM
same,Activity,[1],72.5 nm
same,Activity,[5],Active
same,Activity,[6],36.8 nm
same,IC50,Cruzipain [2],> 200 µM
same,IC50,Cruzipain [3],18 µM
Cc1ccc(NC(=O)c2ccc(CN3CCN(C)CC3)cc2)cc1Nc1nccc(-c2cccnc2)n1 [IMATINIB],Activity,[7],118.4 nm
same,IC50,Cruzipain [2],297 µM
same,IC50,Cruzipain [3],207 µM
O=C(Nc1cccc2c(=O)cc(-c3nnn[nH]3)oc12)c1ccc(OCCCCc2ccccc2)cc1,Activity,[8],1167.7 nm
same,IC50,Cruzipain [2],68 µM
same,IC50,Cruzipain [3],7 µM
C(=C\c1ccccc1)/CN1CCN(C(c2ccccc2)c2ccccc2)CC1 [CINNARIZINE],IC50,Cruzipain [2],> 300 µM
same,IC50,Cruzipain [3],124 µM
Cc1cc(C#N)cc(C)c1Oc1nc(Nc2ccc(C#N)cc2)nc(N)c1Br [ETRAVIRINE],Activity,[9],373.3 nm
same,Activity,[5],Active
same,IC50,Cruzipain [2],> 200 µM
same,IC50,Cruzipain [3],4 µM
same,Activity,[10],323.2 nm
O=C(c1ccc(OCCN2CCCCC2)cc1)c1c(-c2ccc(O)cc2)sc2cc(O)ccc12 [RALOXIFENE],Activity,[11],192.2 nm
same,IC50,Cruzipain [2],128 µM
same,IC50,Cruzipain [3],33 µM
CCCCc1oc2ccccc2c1C(=O)c1cc(I)c(OCCN(CC)CC)c(I)c1 [AMIODARONE HYDROCHLORIDE],IC50,Cruzipain [2],206 µM
same,IC50,Cruzipain [3],4 µM
CC(C)Nc1cccnc1N1CCN(C(=O)c2cc3cc(NS(C)(=O)=O)ccc3[nH]2)CC1.CS(=O)(=O)O [DELAVIRDINE MESYLATE],Activity,[12],Active
same,Activity,[13],inactive
same,Activity,[14],600 µM
same,Activity,[7],195.1 nm
same,Activity,[5],Active
same,Activity,[15],100 µM
same,Activity,[16],62.8 nm
same,Activity,[17],Active
same,IC50,Cruzipain [2],> 200 µM
same,IC50,Cruzipain [3],122 µM
same,Activity,[18],Active
Cc1c(O)cccc1C(=O)N[C@@H](CSc1ccccc1)[C@H](O)CN1C[C@H]2CCCC[C@H]2C[C@H]1C(=O)NC(C)(C)C,Activity,[11],690.7 nm
same,IC50,Cruzipain [2],> 300 µM
same,IC50,Cruzipain [3],144 µM
CCOc1nc2cccc(C(=O)OC(C)OC(=O)OC3CCCCC3)c2n1Cc1ccc(-c2ccccc2-c2nnn[nH]2)cc1 (stereo not drawn) [CANDESARTAN CILEXETIL],Activity,[19],Active
same,Activity,[20],50 µM
same,Activity,[21],550 µM
same,Activity,[22],50.1 nm
same,Activity,[8],38.8 nm
same,IC50,Cruzipain [2],168 µM
same,IC50,Cruzipain [3],42 µM
